Read-outs that look alike come from different tables or passages of the source.
Key:
[1] = Urinary excretion of oral sugar probes; format: in vivo, human; settings: for Percent urinary excretion of oral sugar probe: healthy subjects, oral cocktail, mean ± SD/SE; for Lactulose/Mannitol Ratio / Percent urinary excretion of oral sugar probe corrected for CrCl / Sucralose/Lactulose Ratio: mean ± SE; for % Total (of 24 h urinary excretion) corrected for CrCl / % Total (cum) corrected for CrCl: normalized for CrCl; for % Total (of 24 h urinary excretion) / % Total (cumulative): not normalized; for Percent urinary excretion of oral sugar probe corrected for CrCl: percent excretion divided by creatinine clearance; for % Total (cum) corrected for CrCl / % Total (cumulative): cumulative first 12 h; for Range of tertile means of 24 h percent excretion of oral dose: data divided into 3 tertile groups, lowest to highest excretion
[2] = format: in vivo, human; settings: 24 h
Method in brief: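 Age- and BMI-matched controls and patients fasted overnight and emptied their bladders. At 6 AM they took 2 g mannitol, 7.5 g lactulose and 40 g sucrose in 8 oz water, plus 1 g sucralose in 2 capsules. Fasting continued 2 h, with no "diet" foods or drinks from 48 h before through the test. Urine was pooled over 24 h and sugars were measured as alditol acetates by GC (DB-225MS). Results were expressed as % of oral dose and as the sucralose/lactulose ratio.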

[3] = ref [18], cited from earlier work
[4] = 12-24 hour, listed as lactulose
[5] = 12-24 hour, listed as sucralose

Percent urinary excretion of oral sugar probe ([1]; 0-5 hour urine collection) [%]	% Total (of 24 h urinary excretion) corrected for CrCl ([1]; 0-5 hour) [%]	% Total (of 24 h urinary excretion) ([1]; 0-5 hour) [%]	Percent urinary excretion of oral sugar probe corrected for CrCl ([1]; 0-5 hour)	Percent urinary excretion of oral sugar probe ([1]; 0-24 hour urine collection) [%]	% Total (of 24 h urinary excretion) corrected for CrCl ([1]; 0-24 hour) [%]	% Total (of 24 h urinary excretion) ([1]; 0-24 hour) [%]	Percent urinary excretion of oral sugar probe corrected for CrCl ([1]; 0-24 hour)	Percent urinary excretion of oral sugar probe ([1]; 5-12 hour urine collection) [%]	% Total (of 24 h urinary excretion) corrected for CrCl ([1]; 5-12 hour) [%]	% Total (of 24 h urinary excretion) ([1]; 5-12 hour) [%]	Percent urinary excretion of oral sugar probe corrected for CrCl ([1]; 5-12 hour)	Percent urinary excretion of oral sugar probe ([1]; 12-24 hour urine collection) [%]	% Total (of 24 h urinary excretion) corrected for CrCl ([1]; 12-24 hour) [%]	% Total (of 24 h urinary excretion) ([1]; 12-24 hour) [%]	Percent urinary excretion of oral sugar probe corrected for CrCl ([1]; 12-24 hour)	% Total (cum) corrected for CrCl [1] [%]	% Total (cumulative) [1] [%]	Range of tertile means of 24 h percent excretion of oral dose [1]	SMILES	also measured
0.95 ± 0.6	30	29.3	0.012 ± 0.001	3.11 ± 0.2	100	100	0.04 ± 0.002	1.1 ± 0.19	32.4	26.8	0.012 ± 0.002	1.4 ± 0.1	40	43.9	0.016 ± 0.001	60	56.1	0.5%-1.7%	OC[C@H]1O[C@@H](O[C@@H]2[C@@H](CO)O[C@](O)(CO)[C@H]2O)[C@H](O)[C@@H](O)[C@H]1O [Lactulose, 4-o-β-D-galactopyranosyl-D-fructofuranose]	Lactulose/Mannitol Ratio ([1]; 0-5 hour urine): 0.065 ± 0.05; Lactulose/Mannitol Ratio ([1]; 0-5 hour urine, listed as lactulose): .065; % Total (of 24 h urinary excretion) ([1]; 0-5 hour, listed as lactulose): 29.3%; Lactulose/Mannitol Ratio ([1]; 0-24 hour urine): 0.124 ± 0.010; Lactulose/Mannitol Ratio ([1]; 0-24 hour urine, listed as lactulose): 0.124; Lactulose/Mannitol Ratio ([1]; 5-12 hour urine): 0.25 ± 0.03; Lactulose/Mannitol Ratio ([1]; 5-12 hour urine, listed as lactulose): 0.25; Lactulose/Mannitol Ratio ([1]; 12-24 hour urine): 0.534 ± 0.11; Lactulose/Mannitol Ratio ([1]; 12-24 hour urine, listed as lactulose): 0.534; % Total (of 24 h urinary excretion) corrected for CrCl [1, 4]: 40%; % Total (of 24 h urinary excretion) [1, 4]: 43.9%; Variation of lactulose/mannitol (L/M) ratio over 24 h ([1]; across collection segments, peak in second 12 hours): more than 8 fold
15.6 ± 0.8	52.9	61.5	0.18 ± 0.01	28.9 ± 1.3	99	100	0.34 ± 0.029	6.03 ± 0.96	22.6	20	0.077 ± 0.01	6.4 ± 1.3	23.5	18.5	0.08 ± 0.016	75.5	81.5	–	OC[C@@H](O)[C@@H](O)[C@H](O)[C@H](O)CO [Mannitol, D-mannitol]	% Total (of 24 h urinary excretion) corrected for CrCl ([1]; 0-5 hour, listed as mannitol): 52.9%; % Total (of 24 h urinary excretion) ([1]; 0-5 hour, listed as mannitol): 61.5%; % Total (of 24 h urinary excretion) corrected for CrCl ([1]; 12-24 hour, listed as mannitol): 23.5%; % Total (of 24 h urinary excretion) ([1]; 12-24 hour, listed as mannitol): 18.5%
0.5 ± 0.15	26.9	29.6	0.006 ± 0.0007	1.82 ± 0.17	94.6	100	0.0223 ± 0.002	–	26.9	27.4	0.006 ± 0.001	0.8 ± 0.7	40.8	43	0.009 ± 0.0009	53.8	57	0.3%-0.6%	OC[C@H]1O[C@@](CO)(O[C@H]2O[C@H](CO)[C@@H](O)[C@H](O)[C@H]2O)[C@@H](O)[C@@H]1O [Sucrose, α-D-glucopyranosyl-β-D-fructofuranoside]	–
0.5 ± 0.8	33.3	35.9	0.005 ± 0.001	1.23 ± 0.14	99.5	100	0.015 ± 0.002	0.51 ± 0.13	38	29.7	0.0057 ± 0.001	0.3 ± 0.04	28.2	34.4	0.004 ± 0.0006	71.3	65.6	0.4%-2.4%	OC[C@H]1O[C@H](O[C@]2(CCl)O[C@H](CCl)[C@@H](O)[C@@H]2O)[C@H](O)[C@@H](O)[C@H]1Cl [Sucralose, 1,6-dichloro-1,6-dideoxy-β-D-fructofuranosyl-4-chloro-4-deoxy-α-D-glucopyranoside]	Sucralose/Lactulose Ratio ([1]; 0-5 hour urine): 0.53 ± 0.10; Sucralose/Lactulose Ratio ([1]; 0-5 hour urine, listed as sucralose): 0.53; % Total (of 24 h urinary excretion) corrected for CrCl ([1]; 0-5 hour, listed as sucralose): 33.3%; % Total (of 24 h urinary excretion) ([1]; 0-5 hour, listed as sucralose): 35.9%; Sucralose/Lactulose Ratio ([1]; 0-24 hour urine): 0.49 ± 0.08; Sucralose/Lactulose Ratio ([1]; 0-24 hour urine, listed as sucralose): 0.49; Sucralose/Lactulose Ratio ([1]; 5-12 hour urine): 0.54 ± 0.13; Sucralose/Lactulose Ratio ([1]; 5-12 hour urine, listed as sucralose): 0.54; Sucralose/Lactulose Ratio ([1]; 12-24 hour urine): 0.36 ± 0.06; Sucralose/Lactulose Ratio ([1]; 12-24 hour urine, listed as sucralose): 0.36; % Total (of 24 h urinary excretion) corrected for CrCl [1, 5]: 28.2%; % Total (of 24 h urinary excretion) [1, 5]: 34.4%; mean urinary excretion sucralose/lactulose ratio ([2]; Parkinson's disease patients (N=9), p ≤ 0.001 vs controls): 0.48 ± 0.1; mean urinary excretion sucralose/lactulose ratio ([2]; healthy controls (N=10)): 0.21± 0.1; 24 h mean urinary excretion sucralose value ([3]; Parkinson's disease patients (N=9), p ≤ 0.015 vs controls): 1.12 ± 0.1; 24 h mean urinary excretion sucralose value ([3]; healthy controls (N=10), BMI/age-matched): 0.58 ± 0.1
